Among the data in ChEMBL document CHEMBL4316645, “Phenolic C-Glycosides and Aglycones from Marine-Derived Aspergillus sp. and Their Anti-Inflammatory Activities” (J Nat Prod, 2019) are IC50 and inhibition values, retold here.

Test [1] deals with RAW264.7. The test can be described thus: Inhibition of LPS-induced nitric oxide production in mouse RAW264.7 cells preincubated for 2 hrs followed by LPS-stimulation and measured after 12 hrs by Griess assay. It counts as functional, cell-based. The gist of the method:
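RAW264.7 cells seeded at 2 × 10^5 cells/well and preincubated 24 h, then treated 2 h with test compounds from 40 to 0.5 μM, then stimulated with LPS (1 μg/mL) for 12 h. Supernatant spun at 16 000 rpm for 20 min, mixed with Griess reagent (0.1% naphthyl ethylenediamine dihydrochloride, 1% sulfanilamide, 2% phosphoric acid) for 10 min at rt, read at 540 nm. Means of three independent experiments.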
Background: Griess reagent forms a coloured azo dye with nitrite.

The test system of test [2] is RAW264.7. The test can be described thus: Antiinflammatory activity in mouse RAW264.7 cells assessed as inhibition of LPS-induced IL-1beta production preincubated for 2 hrs followed by LPS-stimulation and measured after 12 hrs by ELISA. The class given is functional, cell-based. The gist of the method: (§1)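 Cells seeded at 2 × 10^5 cells/well and preincubated 24 h. They were pretreated 2 h with compound, then given LPS (1 μg/mL) for 12 h. IL-1β and IL-6 in the culture medium were measured by ELISA. Data are mean ± SD (n = 3), analysed by one-way ANOVA with Tukey's test against the LPS-only group.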
A general note: In an ELISA, binding on a coated surface is turned into a signal by an enzyme label.

Test [3] relates to RAW264.7. The test can be described thus: Antiinflammatory activity in mouse RAW264.7 cells assessed as inhibition of LPS-induced COX2 expression at 5 to 10 uM preincubated for 2 hrs followed by LPS-stimulation and measured after 12 hrs by Western blot analysis. The class given is functional, cell-based. The essentials:
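After 2 h compound pretreatment and 12 h LPS (1 μg/mL), cells were lysed in 20 mM Tris HCl pH 7.4 with protease inhibitors, and protein was quantified. Lysates were run on SDS-PAGE, transferred to PVDF, and blocked in PBS/0.1% Tween 20/5% skim milk for 1 h at rt. Blots were probed overnight at 4 °C for COX-2 and β-actin, developed by chemiluminescence, and bands quantified by densitometry. Mean ± SD, n = 3.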
In general terms: Immunoblotting shows a protein as a band on a membrane.

The test system of test [4] is RAW264.7. Put plainly: Antiinflammatory activity in mouse RAW264.7 cells assessed as inhibition of LPS-induced IL-6 production preincubated for 2 hrs followed by LPS-stimulation and measured after 12 hrs by ELISA. The class given is functional, cell-based. The gist of the method:
as §1

In test [5] the target is Transcription factor p65 (Mus musculus) (UniProt Q04207). Put plainly: Inhibition of NFkappaB p65 nuclear translocation in LPS-stimulated mouse RAW264.7 cells at 5 to 10 uM preincubated for 2 hrs followed by LPS-stimulation and measured after 12 hrs by DAPI staining based fluorescence microscopic analysis. It counts as cell-based. The gist of the method:
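Cells were fixed in 4% paraformaldehyde for 20 min and permeabilized with 0.2% Triton X-100 for 30 min. After 5% BSA block for 1 h, they were given anti-p65 primary overnight at 4 °C, then Alexa Fluor 594 secondary (1:500) for 1 h at rt. DAPI (5 μg/mL) was applied 30 min at 37 °C. Imaging used fluorescence microscopy, ex/em 590/617 nm for p65 and 360/450 nm for DAPI.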

Active and inactive are the calls of the source. The rule behind the calls is not given here.

Chain of Transcription factor p65 (Mus musculus) (Q04207 whole entry): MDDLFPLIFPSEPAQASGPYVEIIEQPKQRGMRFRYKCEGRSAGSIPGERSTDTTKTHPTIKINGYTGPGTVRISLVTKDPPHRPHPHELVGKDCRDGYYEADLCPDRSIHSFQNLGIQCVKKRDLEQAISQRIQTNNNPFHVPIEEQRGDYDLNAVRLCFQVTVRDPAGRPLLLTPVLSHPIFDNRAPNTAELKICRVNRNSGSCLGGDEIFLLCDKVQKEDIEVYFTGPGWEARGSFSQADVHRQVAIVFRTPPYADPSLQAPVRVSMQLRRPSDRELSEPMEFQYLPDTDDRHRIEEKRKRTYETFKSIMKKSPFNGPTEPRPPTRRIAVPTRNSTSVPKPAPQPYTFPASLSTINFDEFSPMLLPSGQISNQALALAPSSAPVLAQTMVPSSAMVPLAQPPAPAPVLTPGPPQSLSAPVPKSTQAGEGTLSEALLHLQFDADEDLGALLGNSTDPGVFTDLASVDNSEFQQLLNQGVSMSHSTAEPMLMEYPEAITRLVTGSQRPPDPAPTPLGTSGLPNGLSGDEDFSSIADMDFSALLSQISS

Regarding `CCC/C=C/C=C/C1Cc2cc(O)cc(O)c2C(=O)O1` (configuration not stated), the IC50 (usually the concentration at which inhibition is half-maximal) in test [1] is 17 µM.
In test [1], `C/C=C/C=C/CCc1cc(O)c([C@@H]2O[C@H](CO)[C@@H](O)[C@H](O)[C@H]2O)c(O)c1C(=O)OC` registered a 50% inhibitory concentration (IC50) greater than 40 µM.
Same read-out and setting: in the case of `CCC/C=C/C=C\CCc1cc(O)c([C@@H]2O[C@H](CO)[C@@H](O)[C@H](O)[C@H]2O)c(O)c1C(=O)OC` it was greater than 40 µM.
Consider `CC/C=C/C=C/CCc1cc(O)c([C@@H]2O[C@H](CO)[C@@H](O)[C@H](O)[C@H]2O)c(O)c1C(=O)OC`, for which the IC50 in test [1] was determined as 19 µM.
In test [1], `CCC/C=C/C=C\CCc1cc(O)c([C@@H]2O[C@H](CO)[C@@H](O)[C@H](O)[C@H]2O)c(O)c1` gave an IC50 greater than 40 µM.
The compound `CCC/C=C\C=C\CCc1cc(O)c([C@@H]2O[C@H](CO)[C@@H](O)[C@H](O)[C@H]2O)c(O)c1C(=O)OC` registered a half-inhibitory concentration (IC50) in test [1] of 14 µM.
The same measure, in the same setting: under `CCC/C=C\C=C\CCc1cc(O)c([C@@H]2O[C@H](CO)[C@@H](O)[C@H](O)[C@H]2O)c(O)c1` stands 30 µM; under `CCC/C=C/C=C/CCc1cc(O)cc(O)c1C(=O)O`, 9.9 µM.
`CCC/C=C/C=C/CCc1cc(O)c([C@@H]2O[C@H](CO)[C@@H](O)[C@H](O)[C@H]2O)c(O)c1C(=O)OC` showed an IC50 in test [1] greater than 40 µM.
In test [1], `CCC/C=C/C=C\CCc1cc(O)cc(O)c1` came in with an IC50 of 28 µM.
For `CCC/C=C/C=C/CCc1cc(O)cc(O)c1`, the IC50 in test [1] worked out at 6 µM. Also, the inhibition entry in test [2] and in test [4] was “Dose-dependent effect” throughout. Also, the inhibition result in test [3] and in test [5] was “Active” each time.
In the case of `CCC/C=C/C=C/CCc1cc(O)c([C@@H]2O[C@H](CO)[C@@H](O)[C@H](O)[C@H]2O)c(O)c1C(=O)OCC`, the half-maximal inhibitory concentration (IC50) in test [1] came to 15 µM.
As for `CCC/C=C/C=C/CCc1cc(O)c([C@@H]2O[C@H](CO)[C@@H](O)[C@H](O)[C@H]2O)c(O)c1`, the IC50 in test [1] is greater than 40 µM.
